Here are results for two compounds from publication PMC3187937 (Biochemistry, 2011).

The term Vmax denotes the rate approached at saturating substrate. A word on the Km: it is the concentration of substrate that gives half-maximal velocity. For orientation: Ki means a dissociation constant, usually derived from enzyme kinetics or from competition with a known ligand. As a reminder, the residual activity is the share of the control activity or signal that is left under treatment. A low value points to little activity left.

Where “and” joins values, the source holds several entries; their conditions need not be identical. Equal entries are not always repeated. Where two headings read alike, the source gives them in different places. Where only a bound is given, the exact number is not on record here.

Test [1] concerns the target T1, R. capsulatus wild-type cyt bc1 (Rhodobacter capsulatus, UniProt D5ANZ3).
T1 sequence (D5ANZ3 1-437): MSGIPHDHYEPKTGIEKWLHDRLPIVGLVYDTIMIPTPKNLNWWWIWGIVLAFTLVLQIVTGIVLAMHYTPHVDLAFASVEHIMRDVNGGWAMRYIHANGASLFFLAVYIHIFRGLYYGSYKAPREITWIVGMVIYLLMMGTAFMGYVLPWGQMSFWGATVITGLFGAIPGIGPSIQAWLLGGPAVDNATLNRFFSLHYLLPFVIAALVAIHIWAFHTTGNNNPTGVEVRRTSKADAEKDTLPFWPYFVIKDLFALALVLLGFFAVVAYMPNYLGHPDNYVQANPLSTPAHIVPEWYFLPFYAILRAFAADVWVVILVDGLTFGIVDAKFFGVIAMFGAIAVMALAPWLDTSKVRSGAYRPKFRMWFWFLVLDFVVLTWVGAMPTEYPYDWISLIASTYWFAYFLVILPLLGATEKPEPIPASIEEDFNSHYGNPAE
T1 sequence (D5ANZ2 1-191 partner): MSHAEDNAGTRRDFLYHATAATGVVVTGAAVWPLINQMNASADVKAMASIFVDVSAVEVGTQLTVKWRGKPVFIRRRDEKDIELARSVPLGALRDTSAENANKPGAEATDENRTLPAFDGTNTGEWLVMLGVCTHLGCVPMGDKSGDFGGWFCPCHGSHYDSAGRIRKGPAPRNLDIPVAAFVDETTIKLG
T1 sequence (D5ANZ4 22-279 partner): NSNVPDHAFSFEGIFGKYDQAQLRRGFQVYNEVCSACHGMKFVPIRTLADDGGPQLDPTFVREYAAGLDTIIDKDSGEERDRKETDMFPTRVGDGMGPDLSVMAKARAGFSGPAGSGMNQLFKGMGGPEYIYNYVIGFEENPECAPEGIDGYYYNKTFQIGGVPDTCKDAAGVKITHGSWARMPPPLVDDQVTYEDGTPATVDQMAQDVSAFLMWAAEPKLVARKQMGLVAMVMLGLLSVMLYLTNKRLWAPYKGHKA
Description: Michaelis-Menten kinetics of DBH2:cyt c reductase, wild-type enzyme. Format: biochemical. Conditions: DBH2 as substrate. In a few lines:
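Enzyme purified by DDM solubilisation of chromatophore membranes from respiratory-grown cells, then DEAE and Sephacryl S400 chromatography. Assay: 2.3 nM enzyme with 40 μM horse heart cyt c, 2 mM KCN and 0.1 g/L DDM in 50 mM sodium phosphate pH 7.4, stirred at 20 °C. DBH₂ in DMSO was varied from 0.5 to 40 μM. Initial cyt c reduction rate read at 550 nm over 1 min. Km and Vmax came from double-reciprocal plots and Michaelis-Menten fitting.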

The target in test [2] is R. capsulatus E295V mutant cyt bc1 (Rhodobacter capsulatus, UniProt D5ANZ3, E295V). Description: Michaelis-Menten kinetics of DBH2:cyt c reductase, E295V mutant enzyme. Format: biochemical. Conditions: DBH2 as substrate.
R. capsulatus E295V mutant cyt bc1, sequence (D5ANZ3 whole entry E295V, one chain of several): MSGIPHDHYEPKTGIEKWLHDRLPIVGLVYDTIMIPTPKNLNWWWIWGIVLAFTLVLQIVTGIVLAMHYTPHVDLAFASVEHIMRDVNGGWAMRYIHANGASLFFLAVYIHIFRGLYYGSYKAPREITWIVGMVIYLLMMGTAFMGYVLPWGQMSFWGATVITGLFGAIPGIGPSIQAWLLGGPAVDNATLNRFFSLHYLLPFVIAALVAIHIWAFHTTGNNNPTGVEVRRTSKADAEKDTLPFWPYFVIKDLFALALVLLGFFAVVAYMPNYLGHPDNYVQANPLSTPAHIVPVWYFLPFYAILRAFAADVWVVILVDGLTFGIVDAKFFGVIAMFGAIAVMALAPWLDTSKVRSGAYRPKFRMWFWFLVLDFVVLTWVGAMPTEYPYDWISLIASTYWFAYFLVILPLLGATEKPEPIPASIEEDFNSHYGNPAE
The target of test [3] is purified R. capsulatus cyt b E295V mutant cyt bc1 (Rhodobacter capsulatus, UniProt D5ANZ3, E295V). Description: Zn^2+ inhibition kinetics of DBH2:cyt c reductase activity, E295V mutant enzyme. Format: biochemical.
purified R. capsulatus cyt b E295V mutant cyt bc1, sequence (D5ANZ3 whole entry E295V, one chain of several): as above
Test [4] addresses bovine cyt bc1. The following applies: cited from earlier work.
Test [5] has as its target T2, purified R. capsulatus wild-type cyt bc1 (Rhodobacter capsulatus, UniProt D5ANZ3).
T2 sequence (D5ANZ3 1-437): T1 sequence (D5ANZ3 1-437)
T2 sequence (D5ANZ2 1-191 partner): T1 sequence (D5ANZ2 1-191 partner)
T2 sequence (D5ANZ4 22-279 partner): T1 sequence (D5ANZ4 22-279 partner)
Description: Zn^2+ inhibition kinetics of DBH2:cyt c reductase activity, wild-type enzyme. It counts as biochemical. Conditions: 40 mM Tris-HCl buffer pH 7.5, single homogeneous inhibition site fit, free Zn^2+.

The target in another test is chicken cyt bc1. The following applies: avian; ref [25]; cited from earlier work.
In test [6] the target is bovine cyt bc1. The following applies: cited from earlier work. This is another data set of the same source.
Another test has as its target E295V mutant cyt bc1 (Rhodobacter capsulatus, UniProt D5ANZ3, E295V). Format: binding.
The next test has as its target T3, wild-type cyt bc1 (Rhodobacter capsulatus, UniProt D5ANZ3).
T3 sequence (D5ANZ3 1-437): T1 sequence (D5ANZ3 1-437)
T3 sequence (D5ANZ2 1-191 partner): T1 sequence (D5ANZ2 1-191 partner)
T3 sequence (D5ANZ4 22-279 partner): T1 sequence (D5ANZ4 22-279 partner)
The experiment in a line: Isothermal titration calorimetry of Zn^2+ binding, wild-type enzyme. Background: Isothermal titration calorimetry measures the heat released or taken up as one component is titrated into another.

Test [7] has as its target T4, hemes of R. capsulatus cyt bc1 (Rhodobacter capsulatus, UniProt D5ANZ3).
T4 sequence (D5ANZ3 1-437): T1 sequence (D5ANZ3 1-437)
T4 sequence (D5ANZ2 1-191 partner): T1 sequence (D5ANZ2 1-191 partner)
T4 sequence (D5ANZ4 22-279 partner): T1 sequence (D5ANZ4 22-279 partner)

Where [8] appears, read: E295V, blind fit, two-site model.

E295V mutant cyt bc1, sequence (D5ANZ3 whole entry E295V, one chain of several): as above

Consider `CCCCCCCCCCc1c(C)c(O)c(OC)c(OC)c1O` [DBH2, Decylbenzohydroquinone], for which the Kcat in test [1] stood at 85.2 ± 13.1 s⁻¹; in test [2] (E295V), 34.3 ± 4.5 s⁻¹. The Vmax in [1] was 42.4 µmol/min/mg and 42.4 ± 0.8 µmol/min/mg; in [2] (E295V), 10.6 ± 0.4 µmol/min/mg. Moreover, the Km in test [1] (purified enzyme) worked out at 4.9 ± 0.2 µM; in [2] (E295V, purified enzyme), 3.1 ± 0.4 µM. In addition, in test [2] (steady-state), the “Vmax of E295V relative to wild type (fold lower)” value stood at 4 fold.

Consider `[Zn+2]` [Zn^2+], for which the Ki in test [3] (40 mM Tris-HCl buffer pH 7.5, single site fit, free Zn^2+) was 2600 nM; on bovine cyt bc1 [4] (pH 7.0, ref [39]), 100 nM; in test [5], 900 nM; on chicken cyt bc1, 3000 nM. The residual activity in [3] ([Zn^2+] > 0.2 mM) amounted to 30%. In the test on bovine cyt bc1 [4] (ref [39]), the “Complete inhibition (Zn^2+ concentration)” value was “[Zn^2+] > 5 μM”. Further, the Kd is 100 nM on bovine cyt bc1 [6] (pH 7.0, first value of cell, ref [39]); greater than 2000 nM at bovine cyt bc1 [6] (read-out: KD (second value), second value of cell, ref [39]); 1000 ± 360 nM on E295V mutant cyt bc1 (read-out: KD1 (high affinity site), E295V, two-site model with n1 = 1 fixed); 3500 ± 1600 nM at E295V mutant cyt bc1 (read-out: KD2 (low affinity sites), E295V, n1 = 1 fixed); 5810 ± 1220 nM on E295V mutant cyt bc1 (read-out: KD2, E295V, blind fit, two-site model); 500 ± 70 nM on wild-type cyt bc1 (read-out: KD1 (high affinity site), two-site model). In addition, the Kd was found to be 6800 ± 900 nM on wild-type cyt bc1 (read-out: KD2 (lower affinity sites), two-site model); 500 nM at wild-type cyt bc1 (read-out: KD (high affinity site), two-site model); 6800 nM at wild-type cyt bc1 (read-out: KD (lower affinity sites), two-site model). Also, the n1 on E295V mutant cyt bc1 (setting [8]) amounted to 1.97 ± 0.08. At E295V mutant cyt bc1 (setting [8]), the “n2, low affinity binding sites per cyt bc1” value is recorded as 7.1 ± 0.3. Moreover, the ΔH1 is -9.9 ± 0.7 kcal/mol on E295V mutant cyt bc1 (setting [8]); -28 ± 4 kcal/mol on E295V mutant cyt bc1 (E295V, n1 = 1 fixed); -5.6 ± 0.2 kcal/mol at wild-type cyt bc1 (high affinity site). Further, the ΔH2 at E295V mutant cyt bc1 (setting [8]) is -2.6 ± 0.3 kcal/mol; on E295V mutant cyt bc1 (E295V, n1 = 1 fixed) it was -0.9 ± 0.5 kcal/mol; on wild-type cyt bc1 (lower affinity sites), -1.4 ± 0.2 kcal/mol. Moreover, at E295V mutant cyt bc1 (E295V, n1 = 1 fixed), the “n2, number of low affinity sites” value is reported as 9.1 ± 0.5. The “change of KD1 of high affinity site in E295V compared to wild type” value at E295V mutant cyt bc1 (unitary stoichiometry assumed) is “increase by a factor of two”. Also, at wild-type cyt bc1 (sites per protein complex), the “n1, stoichiometry of high affinity site” value is recorded as 1.13 ± 0.03. For the same compound, the “n2, number of lower affinity binding sites” value on wild-type cyt bc1 (sites per protein complex) was 3.7 ± 0.2. The “effect on midpoint potentials of the b-type hemes” value in test [7] (wild type, 200 μM Zn^2+, oxidative titration, pH 8.0) is “does not significantly affect”. Further, the “effect on oxidation rate” value in test [7] (with Zn^2+ added, +500 mV vs SHE) is on record as “remained unaffected”. Further, the “time to fully reduced samples after application of the reducing potential” value in [7] (with Zn^2+ added, −500 mV vs SHE, within 7 minutes without Zn^2+) came out at 10 min.
